ChEMBL document CHEMBL3576819, “Design, synthesis, biological evaluation and molecular docking studies of phenylpropanoid derivatives as potent anti-hepatitis B virus agents” (Eur J Med Chem, 2015)

Assays:
[1] = tested on: Hepatitis B virus; assay: Antiviral activity against Hepatitis B virus infected in human HepG2.2.15 cells assessed as inhibition of HBsAg secretion at 300 uM after 3 days by ELISA; assay type: functional; conditions: HepG2 2.2.15, 72 h
Method in brief: (§1)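 HepG2.2.15 cells (MEM, 10% FBS, 380 µg/ml G418) seeded at 1×10^5 cells/ml, held 24 h at 37 °C, then treated with various drug concentrations; medium with drug renewed every 3 d for up to 9 d. Culture medium sampled on days 3, 6 and 9, stored at -20 °C, and assayed for secreted antigen. Lamivudine as positive control; IC50 = 50% inhibition of secretion; means of at least two experiments.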

[2] = tested on: Hepatitis B virus; assay: Antiviral activity against Hepatitis B virus infected in human HepG2.2.15 cells assessed as inhibition of HBeAg secretion at 150 uM after 9 days by ELISA; assay type: functional; conditions: HepG2 2.2.15, 216 h; method in brief: as §1
[3] = tested on: Hepatitis B virus; assay: Antiviral activity against Hepatitis B virus infected in human HepG2.2.15 cells assessed as inhibition of HBeAg secretion at 75 uM after 9 days by ELISA; assay type: functional; conditions: HepG2 2.2.15, 216 h; method in brief: as §1
[4] = tested on: Hepatitis B virus; assay: Antiviral activity against Hepatitis B virus infected in human HepG2.2.15 cells assessed as inhibition of HBsAg secretion at 150 uM after 9 days by ELISA; assay type: functional; conditions: HepG2 2.2.15, 216 h; method in brief: as §1
[5] = tested on: Hepatitis B virus; assay: Antiviral activity against Hepatitis B virus infected in human HepG2.2.15 cells assessed as cell survival at 150 uM after 9 days (reference value: 100%); assay type: functional; conditions: HepG2 2.2.15, 216 h
Method in brief: (§2)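 HepG2.2.15 cells (MEM, 10% FBS, 380 µg/ml G418, 37 °C, 5% CO2) seeded at 1×10^5 cells/ml, cultured 24 h, then exposed to various drug concentrations; drug-containing medium renewed every 3 d. OD read at 450 nm after 9 days; percent cell death calculated; CC50 = concentration killing 50% of cells. Means of at least two experiments.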

[6] = tested on: Hepatitis B virus; assay: Antiviral activity against Hepatitis B virus infected in human HepG2.2.15 cells assessed as inhibition of HBeAg secretion at 300 uM after 9 days by ELISA; assay type: functional; conditions: HepG2 2.2.15, 216 h; method in brief: as §1
[7] = tested on: Hepatitis B virus; assay: Antiviral activity against Hepatitis B virus infected in human HepG2.2.15 cells assessed as inhibition of HBsAg secretion at 150 uM after 6 days by ELISA; assay type: functional; conditions: HepG2 2.2.15, 144 h; method in brief: as §1
[8] = tested on: Hepatitis B virus; assay: Antiviral activity against Hepatitis B virus infected in human HepG2.2.15 cells assessed as cell survival at 300 uM after 9 days (reference value: 100%); assay type: functional; conditions: HepG2 2.2.15, 216 h; method in brief: as §2
[9] = Selectivity index, ratio of CC50 for human HepG2.2.15 cells to IC50 for Hepatitis B virus infected in human HepG2.2.15 cells assessed as inhibition of HBeAg secretion; assay type: functional
Method in brief: (§3)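 Selectivity index computed as CC50/IC50, with CC50 from cell death of HepG2.2.15 cells after 9 days of treatment (OD 450 nm) and IC50 from 50% inhibition of HBeAg or HBsAg secretion in the same cells; medium with drug renewed every 3 d.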

[10] = tested on: Hepatitis B virus; assay: Antiviral activity against Hepatitis B virus infected in human HepG2.2.15 cells assessed as inhibition of HBsAg secretion at 75 uM after 9 days by ELISA; assay type: functional; conditions: HepG2 2.2.15, 216 h; method in brief: as §1
[11] = tested on: Hepatitis B virus; assay: Antiviral activity against Hepatitis B virus infected in human HepG2.2.15 cells assessed as inhibition of HBsAg secretion at 75 uM after 6 days by ELISA; assay type: functional; conditions: HepG2 2.2.15, 144 h; method in brief: as §1
[12] = tested on: Hepatitis B virus; assay: Antiviral activity against Hepatitis B virus infected in human HepG2.2.15 cells assessed as inhibition of HBsAg secretion at 37.5 uM after 9 days by ELISA; assay type: functional; conditions: HepG2 2.2.15, 216 h; method in brief: as §1
[13] = tested on: Hepatitis B virus; assay: Antiviral activity against Hepatitis B virus infected in human HepG2.2.15 cells assessed as inhibition of HBeAg secretion at 300 uM after 6 days by ELISA; assay type: functional; conditions: HepG2 2.2.15, 144 h; method in brief: as §1
[14] = tested on: Hepatitis B virus; assay: Antiviral activity against Hepatitis B virus infected in human HepG2.2.15 cells assessed as inhibition of HBeAg secretion at 150 uM after 6 days by ELISA; assay type: functional; conditions: HepG2 2.2.15, 144 h; method in brief: as §1
[15] = tested on: Hepatitis B virus; assay: Antiviral activity against Hepatitis B virus infected in human HepG2.2.15 cells assessed as inhibition of HBeAg secretion at 300 uM after 3 days by ELISA; assay type: functional; conditions: HepG2 2.2.15, 72 h; method in brief: as §1
[16] = tested on: Hepatitis B virus; assay: Antiviral activity against Hepatitis B virus infected in human HepG2.2.15 cells assessed as inhibition of HBsAg secretion at 37.5 uM after 6 days by ELISA; assay type: functional; conditions: HepG2 2.2.15, 144 h; method in brief: as §1
[17] = tested on: Hepatitis B virus; assay: Antiviral activity against Hepatitis B virus infected in human HepG2.2.15 cells assessed as inhibition of HBeAg secretion at 37.5 uM after 3 days by ELISA; assay type: functional; conditions: HepG2 2.2.15, 72 h; method in brief: as §1
[18] = tested on: Hepatitis B virus; assay: Antiviral activity against Hepatitis B virus infected in human HepG2.2.15 cells assessed as inhibition of HBsAg secretion at 75 uM after 3 days by ELISA; assay type: functional; conditions: HepG2 2.2.15, 72 h; method in brief: as §1
[19] = tested on: Hepatitis B virus; assay: Antiviral activity against Hepatitis B virus infected in human HepG2.2.15 cells assessed as cell survival at 75 uM after 9 days (reference value: 100%); assay type: functional; conditions: HepG2 2.2.15, 216 h; method in brief: as §2
[20] = Selectivity index, ratio of CC50 for human HepG2.2.15 cells to IC50 for Hepatitis B virus infected in human HepG2.2.15 cells assessed as inhibition of HBsAg secretion; assay type: functional; method in brief: as §3
[21] = tested on: Hepatitis B virus; assay: Antiviral activity against Hepatitis B virus infected in human HepG2.2.15 cells assessed as inhibition of HBeAg secretion at 37.5 uM after 6 days by ELISA; assay type: functional; conditions: HepG2 2.2.15, 144 h; method in brief: as §1
[22] = tested on: Hepatitis B virus; assay: Antiviral activity against Hepatitis B virus infected in human HepG2.2.15 cells assessed as inhibition of HBeAg secretion at 150 uM after 3 days by ELISA; assay type: functional; conditions: HepG2 2.2.15, 72 h; method in brief: as §1
[23] = tested on: Hepatitis B virus; assay: Antiviral activity against Hepatitis B virus infected in human HepG2.2.15 cells assessed as inhibition of HBeAg secretion by ELISA; assay type: functional, organism-based; conditions: HepG2 2.2.15; method in brief: as §1
[24] = tested on: Hepatitis B virus; assay: Antiviral activity against Hepatitis B virus infected in human HepG2.2.15 cells assessed as inhibition of HBeAg secretion at 75 uM after 3 days by ELISA; assay type: functional; conditions: HepG2 2.2.15, 72 h; method in brief: as §1
[25] = tested on: Hepatitis B virus; assay: Antiviral activity against Hepatitis B virus infected in human HepG2.2.15 cells assessed as inhibition of HBsAg secretion at 150 uM after 3 days by ELISA; assay type: functional; conditions: HepG2 2.2.15, 72 h; method in brief: as §1
[26] = tested on: Hepatitis B virus; assay: Antiviral activity against Hepatitis B virus infected in human HepG2.2.15 cells assessed as inhibition of HBsAg secretion at 300 uM after 9 days by ELISA; assay type: functional; conditions: HepG2 2.2.15, 216 h; method in brief: as §1
[27] = tested on: Hepatitis B virus; assay: Antiviral activity against Hepatitis B virus infected in human HepG2.2.15 cells assessed as cell survival at 37.5 uM after 9 days (reference value: 100%); assay type: functional; conditions: HepG2 2.2.15, 216 h; method in brief: as §2
[28] = tested on: Hepatitis B virus; assay: Antiviral activity against Hepatitis B virus infected in human HepG2.2.15 cells assessed as inhibition of HBsAg secretion by ELISA; assay type: functional, organism-based; conditions: HepG2 2.2.15; method in brief: as §1
[29] = tested on: Hepatitis B virus; assay: Antiviral activity against Hepatitis B virus infected in human HepG2.2.15 cells assessed as inhibition of HBeAg secretion at 75 uM after 6 days by ELISA; assay type: functional; conditions: HepG2 2.2.15, 144 h; method in brief: as §1
[30] = tested on: Hepatitis B virus; assay: Antiviral activity against Hepatitis B virus infected in human HepG2.2.15 cells assessed as inhibition of HBsAg secretion at 37.5 uM after 3 days by ELISA; assay type: functional; conditions: HepG2 2.2.15, 72 h; method in brief: as §1
[31] = Cytotoxicity against human HepG2.2.15 cells assessed as cell death after 9 days by MTT assay; assay type: cell-based, HepG2 2.2.15; method in brief: as §2
[32] = tested on: Hepatitis B virus; assay: Antiviral activity against Hepatitis B virus infected in human HepG2.2.15 cells assessed as inhibition of HBsAg secretion at 300 uM after 6 days by ELISA; assay type: functional; conditions: HepG2 2.2.15, 144 h; method in brief: as §1
[33] = tested on: Hepatitis B virus; assay: Antiviral activity against Hepatitis B virus infected in human HepG2.2.15 cells assessed as inhibition of HBeAg secretion at 37.5 uM after 9 days by ELISA; assay type: functional; conditions: HepG2 2.2.15, 216 h; method in brief: as §1

Structure (SMILES) | inhibition at 300 µM [1] | inhibition at 150 µM [2] | inhibition at 75 µM [3] | inhibition at 150 µM [4] | viability at 150 µM [5] | inhibition at 300 µM [6] | inhibition at 150 µM [7] | viability at 300 µM [8] | Ratio CC50/IC50 [9] | inhibition at 75 µM [10] | inhibition at 75 µM [11] | inhibition at 37.5 µM [12] | inhibition at 300 µM [13] | inhibition at 150 µM [14] | inhibition at 300 µM [15] | inhibition at 37.5 µM [16] | inhibition at 75 µM [18] | viability at 75 µM [19] | Ratio CC50/IC50 [20] | inhibition at 37.5 µM [21] | also measured
COc1ccc(/C=C/C(=O)O/N=C/c2ccco2)cc1OC | 47.2% | 43.7% | 37.3% | 47.3% | 114% | 56.6% | 44.2% | 103% | 3.1 | 39.4% | 36.5% | 21.2% | 48.8% | 42% | 41.8% | 20.8% | 33.6% | 120% | 3.26 | 20% | inhibition at 37.5 µM [17]: 14.1%; inhibition at 150 µM [22]: 30.4%; IC50 [23]: 202 µM; inhibition at 75 µM [24]: 18.2%; inhibition at 150 µM [25]: 39.7%; inhibition at 300 µM [26]: 55%; viability at 37.5 µM [27]: 128%; IC50 [28]: 191 µM; inhibition at 75 µM [29]: 27.9%; inhibition at 37.5 µM [30]: 19.9%; CC50 at 216 h [31]: 624 µM; inhibition at 300 µM [32]: 53.8%; inhibition at 37.5 µM [33]: 27%
COc1ccc(/C=C/C(=O)O/N=C/c2cccs2)cc1OC | 47.6% | 26.9% | 22.6% | 42.8% | 98.7% | 52.3% | 41.2% | 97.7% | 1.52 | 29.3% | 29.6% | 20.5% | 35.4% | 20.4% | 14.3% | 19.8% | 28.4% | 101% | 2.51 | 8.58% | inhibition at 37.5 µM [17]: 0.63%; inhibition at 150 µM [22]: 11.8%; IC50 [23]: 378 µM; inhibition at 75 µM [24]: 7.04%; inhibition at 150 µM [25]: 40.7%; inhibition at 300 µM [26]: 55%; viability at 37.5 µM [27]: 114%; IC50 [28]: 229 µM; inhibition at 75 µM [29]: 15.3%; inhibition at 37.5 µM [30]: 17.4%; CC50 at 216 h [31]: 574 µM; inhibition at 300 µM [32]: 52.6%; inhibition at 37.5 µM [33]: 18.6%
COc1cc(/C=C/C(=O)O/N=C/c2cccs2)cc(OC)c1OC | 44.7% | 46.3% | 31.6% | 46.4% | 92.6% | 55.1% | 44.4% | 79.9% | 4.1 | 30.9% | 30.6% | 24.8% | 33.1% | 28.2% | 15.3% | 21.9% | 26.3% | 93.4% | 4.36 | 17.1% | inhibition at 150 µM [22]: 11.3%; IC50 [23]: 209 µM; inhibition at 75 µM [24]: 8.64%; inhibition at 150 µM [25]: 35.6%; inhibition at 300 µM [26]: 57.7%; viability at 37.5 µM [27]: 100%; IC50 [28]: 197 µM; inhibition at 75 µM [29]: 20.9%; inhibition at 37.5 µM [30]: 17.1%; CC50 at 216 h [31]: 857 µM; inhibition at 300 µM [32]: 56%; inhibition at 37.5 µM [33]: 20.6%
